The full list was thinned out, with hits kept by preference.
PTEN del growth: growth suppressors of cells with PTEN tumor suppressor deletion | viability, % at 10 µM | AID 827 | actives 1.2% (n = 140,000) | HCT116 PTEN-null viability, CellTiter-Glo, 60 h; active compounds read low;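 active means viability at or below a set limit, 4 SD under the median of all tested compounds, cut at about 3.7% in these data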;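 further: PTEN knockout HCT116 line with beta catenin targeted HCT116 as companion control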
Phagocytosis inh: blocks phagocytosis by macrophages; actives 0.07% (n = 110,000); J774A.1 macrophage IgG-bead phagocytosis, imaging; inhibition, % at 5 µM; AID 1029;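 active means inhibition above the mean of the plate negative controls plus 5 SD, cut at about 13% in these data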;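 further: phagocytic index as fraction of beads internalized from green versus red external bead signal; plate controls were DMSO negative control for no effect and cytochalasin-D positive control for full effect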
H69AR growth 86K: blocks growth of human H69AR lung tumor cells | H69AR lung tumor viability, ATP luminescence, 72 h; active compounds read low | viability, % at 10 µM | actives 6% (n = 85,000);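 active means viability at or below 40%; inactive means viability above 40%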;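 further: multidrug resistant small cell line overexpressing MRP-1 efflux transporter; 100% = mean luminescence of untreated control wells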
bCat KO growth: beta-catenin-lacking colon tumor cell growth suppression; HCT116 beta-catenin knockout viability, CellTiter-Glo, 60 h; active compounds read low; AID 818; actives 1.5% (n = 140,000); viability, % at 10 µM;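 active means viability at or under a set limit, the compound median less 4 SD, cut at about 6% in these data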;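 further: 0% = Hyamine 1622 control at 20 µM and 100% = untreated cell control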
HUVEC prolif 384: inhibitors of human endothelial cell proliferation; HUVEC proliferation, CellTiter-Glo luminescence, 72 h; active compounds read low; viability, % at 10 µM (by protocol); actives 1.1% (n = 86,000);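 active means viability at or below 30%; inactive means viability above 30%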;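 further: 100% = median luminescence of DMSO-only cell control wells on each plate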
Fibroblast inh: blocks proliferation of human lung fibroblasts | actives 1.1% (n = 85,000) | LL 47 human lung fibroblast viability, ATP luminescence; active compounds read low | viability, % at 10 µM | AID 719;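 active means viability at or below 50% in the single dose screen; inactive means viability above 50%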;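 further: compound exposure lasted 72 h before the ATP readout; 100% = median luminescence of untreated cell-only wells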
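Assay system: human lung fibroblast line LL 47, low passage. Input: 1,150 fibroblasts seeded per well. Times: overnight cell rest, 72 h compound treatment at 37 °C. Evaluation: % viability of median cell-only signal. Technique: luminescent ATP detection, CellTiter-Glo. Control set: cell-only wells, no compound.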
* = called active by the depositor; / = no result shown.

SMILES	PTEN del growth	Phagocytosis inh	H69AR growth 86K	bCat KO growth	HUVEC prolif 384	Fibroblast inh
O=[N+]([O-])c1ccccc1/C=N/Nc1nnc(-c2ccccc2)c(-c2ccccc2)n1	99	-15	/	94	/	/
O=C(Nc1ccc2nc3n(c(=O)c2c1)CCCC3)c1cc([N+](=O)[O-])ccc1F	10	18	/	2.5*	/	/
O=C(OC(C(=O)NCC1CCCO1)c1ccccn1)c1cccs1 (centres undefined)	86	0	94	107	87	92
Cc1cccc(N2CCN(C(=O)Cc3cn(C)c4ccccc34)CC2)c1C	26	/	18*	29	71	89
CCc1ccc2[nH]c(=O)c(C3C(C#N)=C(N)Oc4c3ccc3cccnc43)cc2c1 (centres undefined)	15	-1	0.8*	13	57	70
COc1ccc2c(c1)CCc1c(C(=O)Nc3cc(C)n(Cc4ccc(Cl)cc4)n3)noc1-2	87	0	5.3*	91	52	60
CNC(=O)CSc1nnc(-c2ccco2)n1-c1ccc(C)cc1	96	/	98	89	97	98
CCOC(=O)/C=C/C(=O)Nc1cccc([N+](=O)[O-])c1	105	/	/	91	/	/
Oc1ccc(Nc2nc3ccccc3nc2Nc2ccc(O)cc2)cc1	1.6*	0	2.3*	1.8*	32	4.0*
CCOC(=O)c1ccc(NC(=O)c2c(C)[nH]c(C(=O)OCC)c2C)cc1	99	-2	75	81	96	49*
c1ccc(/N=C2\N=C(Nc3ccccn3)c3ccccc32)nc1	/	/	1.0*	/	2.4*	54
Nc1c(C(=O)NCc2ccc(F)cc2)c2nc3ccccc3nc2n1CCCN1CCOCC1	1.0*	0	1.2*	1.3*	5.1*	68
CCOC(=O)NC(=O)C(=CNc1ccc(C)cc1)C(=O)NC(=O)OCC	90	-1	/	84	/	/
Cc1cccc(N2C(=O)CCC2=O)n1	91	-7	/	91	/	/
O=S(=O)(c1ccc2c(c1)nc(COc1ccc(Cl)cc1)n2CC1CCCO1)N1CCOCC1 (centres undefined)	20	0	5.8*	18	67	5.7*
O=C(Nc1ccc2c(c1)OCO2)C1COc2ccccc2O1 (centres undefined)	88	0	78	93	78	100
O=[N+]([O-])c1ccc(Cl)cc1Sc1cccc2cccnc12	92	/	78	96	90	82
CCOC(=O)c1sc2nc(SCC#N)n(CC3CCCO3)c(=O)c2c1C (centres undefined)	11	1	87	6.0*	133	99
COc1ccc(-c2nn(-c3ccccc3)cc2C(=O)Nc2nccs2)cc1	60	0	23*	72	75	103
Cc1cc(-n2[nH]c(C)c(C)c2=O)nc(-c2ccccc2O)n1	13	-1	16*	18	76	66
COc1cc(-c2nnc(-c3ccc(S(=O)(=O)c4ccccc4)cc3)o2)cc(OC)c1OC	81	-3	68	97	86	88
O=C(/C=C/c1ccccc1)CC(O)(c1ccccc1)C(F)(F)C(F)F (centres undefined)	/	-1	1.3*	2.8*	5.3*	32*
CCc1ccc(OCC(=O)Nc2ncc3c(n2)CC(C)(C)CC3=O)cc1	111	2	103	99	97	106
O=C1c2ccccc2C(=O)c2c1oc(C(F)(F)F)c2C(=O)c1ccccc1	1.8*	0	0.7*	2.0*	3.5*	3.1*
CCCCNc1c2c(nc3c(-c4ccccc4)c(C)nn13)CCC2	87	0	27*	85	80	84
SMILES	PTEN del growth	Phagocytosis inh	H69AR growth 86K	bCat KO growth	HUVEC prolif 384	Fibroblast inh
COc1ccccc1-n1cnc2cc(NCc3cccs3)ccc21	15	/	27*	18	41	46*
O=C(N/N=C/c1ccco1)C1COc2ccccc2O1 (centres undefined)	96	-1	/	90	/	/
CCCCCCc1cc2cc(-c3nnc(-c4ccccc4O)o3)c(=O)oc2cc1O	0.7*	0	/	0.7*	/	/
Cn1c(SCC(=O)N2CCCCC2)nc2c([nH]c3ccccc32)c1=O	55	-1	43	19	81	87
Cn1c(=O)c2ncn(CC(=O)Nc3cccc(-c4nc5ccccc5s4)c3)c2n(C)c1=O	41	0	/	42	/	/
O=c1c2ccccc2sn1-c1ccc(S(=O)(=O)N2CCCC2)cc1	85	/	/	81	/	/
Cc1[nH][nH]c(=O)c1C(c1cc([N+](=O)[O-])ccc1O)c1c(C)[nH][nH]c1=O	85	-5	/	91	/	/
CC1(C)CC(=O)C(C(=S)Nc2ccccc2)=C(NCCN2CCOCC2)C1	99	3	/	92	/	/

Screens from PubChem.
